Source: PubChem (several laboratories)
The list is not random: actives were taken first. Their share in the collection is about 2.8%.
TNAP act hiacc = activators of human TNAP at high phosphate acceptor concentration | P05186 | activation factor at 20 µM | 200,000 tested, under 10 active | purified TNAP, CDP-star luminescence, 1 M DEA, 30 min; stronger effect = higher value; 0 = EDTA background, 1 = DMSO-only activity;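 active = activation factor at least 2 at 20 µM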
Target sequence (P05186 whole entry, looked up): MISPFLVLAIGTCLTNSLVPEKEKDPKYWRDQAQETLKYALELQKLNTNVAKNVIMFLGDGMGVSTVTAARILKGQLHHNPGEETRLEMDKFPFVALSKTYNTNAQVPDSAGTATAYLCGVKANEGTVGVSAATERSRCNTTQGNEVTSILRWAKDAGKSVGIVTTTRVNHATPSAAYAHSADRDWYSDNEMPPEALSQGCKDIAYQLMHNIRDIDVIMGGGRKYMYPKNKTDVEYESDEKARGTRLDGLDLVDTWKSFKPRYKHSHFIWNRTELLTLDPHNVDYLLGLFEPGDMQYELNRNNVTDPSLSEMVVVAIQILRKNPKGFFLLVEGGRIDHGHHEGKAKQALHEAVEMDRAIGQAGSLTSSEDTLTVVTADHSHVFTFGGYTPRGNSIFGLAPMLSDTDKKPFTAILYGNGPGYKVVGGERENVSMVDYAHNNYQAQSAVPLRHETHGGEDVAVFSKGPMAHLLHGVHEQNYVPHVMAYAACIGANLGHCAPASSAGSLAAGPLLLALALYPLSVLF
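system = human TNAP | amount = enzyme diluted 1/800 final | reagent = 100 µM CDP-star substrate | signal = luminescent substrate turnover signal | dosing = one dose, 20 µM | benchmarks = EDTA negative control, DMSO positive control | measure = activation factor | timing = 30 min reaction, room temperature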
Yeast lifespan up = yeast lifespan extension; actives 0.68% (n = 130,000); inhibition of the nicotinamide effect, % at 10 µM; S. cerevisiae growth with nicotinamide, OD615; deaD strain in restrictive glucose medium;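 active = inhibition above a set limit, placed 3 SD over the median of all compounds, cut at about 26% in these data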
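Measured by: optical density (absorbance) at 615 nm; System: modified budding yeast, DeaD strain; Medium: restrictive CSMM-D dextrose medium; Timing: 4 h preincubation then 48 h treatment at 30 °C.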
BB579 growth dn = reduces growth of yeast BB579 in restrictive medium. S. cerevisiae BB579 growth, OD615, 48 h. inhibition, % at 10 µM. actives 0.51% (n = 140,000);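 active = inhibition above a set limit, 3 SD over the mean compound inhibition, cut at about 44% in these data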
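Test system: Saccharomyces cerevisiae DeaD strain BB579, replicative lifespan model yeast | Buffer or medium: Restrictive CSMM-D medium | Doses: One dose, 10 µM compound with 0.25% DMSO | Incubation: 48 h exposure, 30 °C | Detection: Culture absorbance at 615 nm | Control set: Amphotericin B at 10 µg/mL as positive control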
RAM inhibit = yeast RAM network inhibition; actives 1.8% (n = 190,000); AID 868; S. cerevisiae dse1pr::URA3 reporter, 5-FOA growth OD615, 2 d; analog-sensitive cbk1-as2 kinase mutant strain; inhibition, % at 50 µM;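 active = inhibition above a set limit, 3 SD over mean compound inhibition, cut at about 8.4% in these data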;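 note: inhibition rescues growth on 5-FOA so higher OD means more RAM inhibition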
TNAP inh hiacc = blocks human TNAP under high phosphate acceptor concentration. purified TNAP, CDP-star luminescence, 1 M DEA. P05186. inhibition, % at 20 µM. actives 0.03% (n = 200,000). AID 1135;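 active = over 50% inhibition of tissue-nonspecific alkaline phosphatase at 20 µM in the single-dose screen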
TNAP inh noacc = inhibitors of human TNAP without phosphate acceptor; inhibition, % at 20 µM; actives 0.26% (n = 200,000); purified TNAP, CDP-star luminescence, 30 min;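 active = tissue-nonspecific alkaline phosphatase inhibition above about 50% at 20 µM in the single-dose screen, limit read from the data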
Each line names hits and unclear results; the compound was inactive in the other large screens.

O=C(/C=C/c1ccccc1)OCCCN=C1NS(=O)(=O)c2ccccc21	none (no result: Yeast lifespan up, BB579 growth dn)
C=C(C(=O)c1ccccc1)C(C)CC(=O)c1ccccc1 (stereo unspecified)	Yeast lifespan up 34
CCOCc1c(C(=O)OCC(=O)/C(C#N)=C(\C)N)oc2ccccc12	none (no result: Yeast lifespan up, BB579 growth dn)
COCCN1CSC(=S)N(Cc2ccco2)C1	BB579 growth dn 59.5
O=C(Nc1cnn(Cc2ccc(F)cc2)c1)c1cc(-c2ccco2)on1	none (no result: Yeast lifespan up, BB579 growth dn)
COC(=O)c1ccc(Oc2ccc(C(C)(C)C)cc2)c([N+](=O)[O-])c1	RAM inhibit 8.4
c1ccc(CSc2nnc(-c3sccc3-n3cccc3)o2)cc1	RAM inhibit 8.7
O=C(O)CCC(=O)N1CCN(c2nc(-c3ccccc3Cl)c3cc(Br)ccc3n2)CC1	BB579 growth dn 99
Oc1cccc(/C=N/NC(=S)Nc2cccnc2)c1O	BB579 growth dn 53
COc1ccc(-n2cc(-c3ccc(OC)c(OC)c3)[nH]c2=S)cc1	none (no result: Yeast lifespan up, BB579 growth dn)
COc1ccc(CCN(C)C(=O)C2CCN(Cc3ccc(C)cc3)CC2)cc1OC	none (no result: Yeast lifespan up, BB579 growth dn)
CCCn1c(NC(=O)c2cccc(S(=O)(=O)N3CCCC3)c2)nc2ccccc21	none
NC(=O)c1ccsc1NC(=O)COC(=O)Cc1cccc2ccccc12	none
Cn1c(=O)c2c(nc(Br)n2Cc2ccc3ccccc3c2)n(C)c1=O	Yeast lifespan up 38
COc1ccc(C(=O)NCc2ccc3c(c2)OCO3)cc1S(=O)(=O)NCc1ccc(Cl)cc1	none
CCCn1[nH]cc(SC)c(=O)c1=O	Yeast lifespan up 42
COc1ccc(-c2c(C)n([O-])c3c([n+]2=O)CCCCC3)cc1OC	none (no result: Yeast lifespan up, BB579 growth dn)
Cc1ccc(C(=O)Nc2ccccc2C(=O)NCc2ccccc2)cc1	RAM inhibit 8.6
O=C(Nc1ccccc1NC(=O)NC1CCCCC1)NC1CCCCC1	none
CCOc1cc(/C=C/c2cc(C(=O)O)c3ccccc3n2)ccc1OC	none
COc1ccc(-c2ccnc(SCC(=O)c3ccc(Cl)cc3)n2)cc1	RAM inhibit 8.9
CC(=O)NC1C(=O)N=C(SCC(=O)Nc2cccc(Cl)c2)NC1=O (stereo unspecified)	none (no result: Yeast lifespan up, BB579 growth dn)
CC(C)Cc1cc(C(=O)N2CCC(N3CCC(C(=O)N4CCCC4)CC3)CC2)n[nH]1	TNAP inh noacc 87 (no result: Yeast lifespan up, BB579 growth dn)
O=C(O)CCCCCn1c(SCC(=O)c2ccc(O)c(O)c2)nc2ccsc2c1=O	TNAP inh noacc 94.1
CN(C)S(=O)(=O)Oc1cccc(C(=O)Nc2ccc(Cl)c(Cl)c2)c1	RAM inhibit 9.9
CC(C)(C)c1ccc(CN2N=C(/C=C/c3ccccc3)CCC2=O)cc1	RAM inhibit 9.8 (no result: Yeast lifespan up, BB579 growth dn)
Cn1c(N)c(C(=O)COC(=O)c2cc(-c3ccccc3)nc3ccccc23)c(=O)n(Cc2ccccc2)c1=O	Yeast lifespan up 30
Fc1cccc(CO/N=C/c2c(-c3ccccc3)nc3ccc(Cl)cn23)c1	RAM inhibit 9.1
CC1(C(=O)N(Cc2ccccc2)Cc2ccccc2)CC1(Br)Br (stereo unspecified)	RAM inhibit 8.8
CC(=O)Nc1ccc(C(=O)N(C)C(C(=O)Nc2ccccc2)c2ccccn2)cc1 (stereo unspecified)	none
CC(C)n1nc(C(=O)Oc2cccc(Cl)c2Cl)c2ccccc2c1=O	Yeast lifespan up 34.7
Cc1cc(O)ccc1C1(c2ccc(O)cc2C)OC(=O)c2ccccc21	none (no result: Yeast lifespan up)
CCC(C)(C(=O)NC1CCCC1)N(C(=O)c1ccccn1)c1ccc(C)cc1 (stereo unspecified)	none
Nc1oc2ccc(F)cc2c(=O)c1C=O	Yeast lifespan up 27
CC(=O)c1ccc(-c2ccc(C(=O)N3CCCc4ccccc43)o2)cc1	RAM inhibit 9.4 (no result: Yeast lifespan up, BB579 growth dn)
CCCCCCNC(=O)c1c(O)c2ccccc2[nH]c1=O	Yeast lifespan up 36
CCOc1cccc(NC(=O)C2CC(=O)N(c3ccc(F)cc3)C2)c1 (stereo unspecified)	none (no result: Yeast lifespan up, BB579 growth dn)
COc1ccccc1NC(C#N)c1ccccc1OCc1ccccc1 (stereo unspecified)	Yeast lifespan up 30
CCOC(=O)c1cc(C#N)c(SCc2ccc(C#N)cc2)nc1C	RAM inhibit 10 (no result: TNAP act hiacc, TNAP inh hiacc, TNAP inh noacc)
CN(C)S(=O)(=O)c1ccc(N2CCCC2)c(C(=O)Nc2nc(-c3cc(F)ccc3F)cs2)c1	RAM inhibit 9.2
CCOc1cc(N2CCOCC2)c(OCC)cc1NC(=O)c1cc(-c2ccco2)nc2ccccc12	none
CS(=O)(=O)N(CC(=O)NCc1ccco1)c1cccc([N+](=O)[O-])c1	none (no result: Yeast lifespan up, BB579 growth dn)
CC1=CC2=NC(=O)/C(=C\c3cccn3CCOc3cccc(C)c3)C(=N)N2O1	RAM inhibit 9.3
Cc1cc(Oc2ccc3ccccc3c2)nc(SCC(=O)c2ccccc2)n1	RAM inhibit 11
Cc1ccc(NC(=O)N2CCC(C(=O)NCC(C)C)CC2)cc1	none
CSc1nc2nc(-c3ccc(F)cc3)c(CCN3CCN(C)CC3)cn2n1	none (no result: Yeast lifespan up, BB579 growth dn)
CCNCCNC(=O)c1c(O)c2cccc3c2n(c1=O)CCC3	Yeast lifespan up 70.1
Cc1ccc(C(=O)C2=C(O)C(=O)N(CCN3CCOCC3)C2c2ccccn2)o1 (stereo unspecified)	none
Cc1ccc(Oc2cc(NC(=O)CCCn3nc([N+](=O)[O-])c(Cl)c3C)cc([N+](=O)[O-])c2)cc1	none
CCC(C)NCCOc1cc(C)cc(C)c1C (stereo unspecified)	none (no result: Yeast lifespan up, BB579 growth dn)
N#C/C(=C(/O)COC(=O)CSc1ccc2ccccc2c1)c1nc2ccccc2[nH]1	none
O=C(c1ccccc1)N1CC(COc2ccccc2)OC(c2ccco2)O1 (stereo unspecified)	Yeast lifespan up 26.7
Fc1ccc(CN2CCN3CCCC3C2C2CCCCC2)cc1F (stereo unspecified)	none
COc1ccc(CCN(Cc2cccs2)S(=O)(=O)c2ccc(-n3cnnn3)cc2)cc1OC	none (no result: TNAP act hiacc, TNAP inh hiacc, TNAP inh noacc)
COc1cccc(CN2CCNC(=O)C2CC(=O)NCCn2ccc3ccccc32)c1OC (stereo unspecified)	none (no result: Yeast lifespan up, BB579 growth dn)
Cc1cccn2c(/C=N/OCc3cccc(F)c3)c(-c3ccc(Cl)cc3)nc12	RAM inhibit 9.3
O=C(CNS(=O)(=O)c1ccc(F)cc1)N1CCN(c2ccccc2)CC1	none
CC1CCCN(C2=C(Cl)C(=O)N(c3cccc(Cl)c3)C2=O)C1 (stereo unspecified)	RAM inhibit 10
Cc1ccc(S(=O)(=O)c2c(C)cc(C)nc2Cl)cc1	none
N#CC1=C(N)Oc2n[nH]c(-c3ccccc3)c2C1c1ccncc1 (stereo unspecified)	TNAP inh noacc 53.0
O=C(Nc1nc(-c2ccccn2)cs1)C1COc2ccccc2O1 (stereo unspecified)	BB579 growth dn 93
O=[N+]([O-])c1ccccc1N/N=C\c1ccccc1Cl	none
COCCCn1c(SCC(=O)Nc2sc3c(c2C#N)CCCC3)nnc1-c1ccncc1	TNAP inh hiacc 55 (no result: Yeast lifespan up)
CCc1ccc(NC(=O)C(NS(=O)(=O)c2cccc3nsnc23)c2ccccc2)cc1 (stereo unspecified)	RAM inhibit 9.1
